A selection: hits, their analogues and other compounds. The true share with any hit is near 3.1%.
Apaf1 inhib: inhibitors of human Apaf-1 apoptosome; O14727; reconstituted apoptosome caspase-3 activity, DEVD-Rh110 fluorescence; inhibition, % at 20 µM; 0.71% of 330,000 active; active = inhibition of at least 40% at 20 µM;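 note: plate controls were DMSO wells for no effect and DEVD-CHO caspase inhibitor wells for full effect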
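System – cell-free apoptosome with Apaf-1, procaspase-3 and caspase-9 · Buffer or medium – pH 7.5 Hepes buffer with CHAPS, BSA, DTT · Also added – cytochrome c with DEVD-Rh110 · Times – 30 min compound preincubation, 50 min activation, room temperature · Technique – Rh110 fluorescence intensity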
PAFAH1B3 inh: blocks human PAF acetylhydrolase 1B catalytic subunit 3 | Q15102 | recombinant PAFAH1B3, FP-rhodamine probe, fluorescence polarization | inhibition, % at 3.39 µM | 0.28% of 340,000 active | AID 492972;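 active = inhibition above the screen-wide average of all tested compounds plus 3 SD, cut at about 25% in these data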;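 note: 0% = enzyme with DMSO only and 100% = wells lacking PAFAH1B3 protein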
pPAFAH FP inh: inhibitors of human plasma PAF acetylhydrolase (pPAFAH). inhibition, % at 3.39 µM. 1.5% of 330,000 active. AID 463082. recombinant pPAFAH, FP-rhodamine probe fluorescence polarization;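 active = inhibition above the mean inhibition across the screen plus 3 SD, cut at about 25% in these data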;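 note: inhibitors block binding of the rhodamine activity-based probe so polarization drops; 0% = enzyme with DMSO and 100% = wells lacking pPAFAH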
PAFAH2 FP inh: inhibitors of human PAFAH2. 0.99% of 340,000 active. inhibition, % at 3.39 µM. recombinant PAFAH2, FP-rhodamine activity probe, fluorescence polarization. Q99487;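 active = inhibition above the mean over all tested compounds plus 3 SD, cut at about 30% in these data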;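 note: inhibitors block probe labeling of enzyme so polarization drops; 0% = enzyme with DMSO and 100% = wells lacking PAFAH2 protein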
PAFAH1B2 inh: blocks human PAF acetylhydrolase 1b catalytic subunit 2. 1.2% of 340,000 active. AID 492953. recombinant PAFAH1B2, FP-rhodamine activity probe, fluorescence polarization. inhibition, % at 3.39 µM. P68402;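 active = inhibition above the mean of all tested compounds plus 3 SD, cut at about 24% in these data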;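 note: 0% = enzyme with DMSO and 100% = wells lacking PAFAH1B2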
pPAFAH FP conf: pPAFAH (human) inhibition, confirmed | AID 463230 | shares compounds with pPAFAH FP inh | inhibition, % at 3.39 µM | 72% of 2,300 active | recombinant pPAFAH, FP-Rh probe fluorescence polarization;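 active = mean inhibition of the triplicate above the hit cutoff set for the earlier primary screen, cut at about 25% in these data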;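 note: 0% = enzyme with DMSO and 100% = wells lacking pPAFAH enzyme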
Active calls of the source: *; / = not tested or not shown.

SMILES	Apaf1 inhib	PAFAH1B3 inh	pPAFAH FP inh	PAFAH2 FP inh	PAFAH1B2 inh	pPAFAH FP conf
O=C(/C=C/c1cc[n+](CC(=O)c2ccc3cccc4c3c2CC4)cc1)c1ccc2cccc3c2c1CC3	58.5*	2.2	71.2*	22.3	-5.5	86.3*
Cc1ccc(S(=O)(=O)Nc2c(O)ccc3ccccc23)cc1	7.9	/	14.2	/	/	/
O=C(CN1CCN(S(=O)(=O)c2ccc(Br)cc2)CC1)N/N=C/c1ccc(Br)s1	12.2	2.9	-0.4	6.9	19.7	/
COc1ccccc1NC(=O)CSc1nc(O)cc(=O)n1-c1ccccc1OC	3.6	5.7	42.6*	-3.2	-2.8	-0.5
Cc1ccc(NC(=O)c2cc(S(=O)(=O)N3CCOCC3)cn2C)cc1Cl	14.0	1.2	2.0	-0.1	2.2	/
Cc1ccc(NC(=O)c2cc(C)n(-c3cccc(C)c3)c2C)cc1	3.8	4.9	71.3*	-5.3	-0.2	76.7*
Cc1ccccc1-n1c(SCC(=O)N2CCOCC2)nc(O)c(Cc2ccccc2)c1=O	11.8	3.7	-1.4	3.0	-1.5	/
O=C(/C(=N/N=C/c1ccc(O)c(O)c1O)c1ccccc1)c1ccccc1	4.9	-14.3	79.7*	4.2	-11.0	84.6*
COc1ccc(OC)c(N2C(=O)[C@@H]3C(c4ccccc4Cl)=NO[C@@H]3C2=O)c1	-12.0	6.0	37.9*	21.3	4.6	13.1
O=C(CCOc1ccccc1)Nc1ccnn1C1CCN(Cc2ccc(CO)o2)CC1	3.2	0.4	43.2*	6.1	4.3	7.3
COc1ccc(S(=O)(=O)N2CCN(C(=O)c3cc4c(s3)CCC4)CC2)cc1	22.0	12.8	43.1*	24.9	6.3	34.5*
CCN(CC)CCn1c(=S)[nH]c2cc(C(=O)NCc3ccccc3Cl)ccc2c1=O	16.8	10.2	0.8	15.0	0.8	/
CCC(C(=O)NCCc1ccc(S(N)(=O)=O)cc1)c1ccccc1 (stereo not drawn)	-6.2	3.3	1.1	3.2	7.5	/
O=[N+]([O-])c1ccc(N/N=C/c2cccc(O)c2O)cc1	14.2	31.5*	59.8*	5.1	10.6	56.5*
CC(OC(=O)c1ccccn1)C(=O)Nc1ccc2c(c1)OCCO2 (stereo not drawn)	-5.0	1.5	47.8*	-4.2	-0.3	3.6
O=C(O)CC(CCc1ccccc1)OC1OC(CO)C(O)C(O)C1O (stereo not drawn)	-24.0	24.7	73.9*	38.7*	18.3	34.2*
C=CCOc1c(Br)cc(C2C3=C(CCCC3=O)N(C)C3=C2C(=O)CCC3)cc1OCC	-2.6	-2.2	39.4*	8.6	4.1	5.1
COc1ccc([C@@H]2CC=C(C(=O)O)[C@H](c3cccc(Cl)c3)N2S(=O)(=O)c2ccc(C)cc2)cc1OC	7.8	-2.0	8.5	4.1	8.3	/
N#CCCN(C(=S)NC(=O)C1CCCCC1)c1ccccc1F	-11.0	4.6	2.9	-2.7	5.4	/
O=C1CCCC(O)=C1N=Nc1ccc2c(c1)OCO2	2.8	-4.4	2.2	2.8	-3.3	/
Cc1c(C(=O)NNC(=O)c2ccccc2O)oc2ccc(Br)cc12	/	6.5	57.9*	5.7	2.4	69.8*
CN1CCN(S(=O)(=O)c2cccc(C(=O)N(C)CC(=O)Nc3ccc(Cl)c(Cl)c3)c2)CC1	/	6.1	/	-11.5	10.9	/
Cc1ccc2c(c1)-n1c(nc3ccc(C)cc3c1=O)C(Cc1ccc(O)cc1)NC2=O (stereo not drawn)	11.0	/	-1.0	/	/	/
Cc1ccc(C)c(N2CCN(C(=O)Cc3ccc(NC4=NC5CS(=O)(=O)CC5S4)cc3)CC2)c1 (stereo not drawn)	6.6	0.8	-0.2	-0.6	0.5	/
O=C(CSc1nc2ccccc2s1)Nc1ccc(N2CCOCC2)c(Cl)c1	9.9	3.0	6.6	4.1	1.7	/
COC(=O)c1[nH]c2cc(OC)ccc2c1NC(=O)CCN1CCCCC1	-12.7	-2.2	39.4*	0.8	1.1	8.8
CC1CC1C(=O)OCC(=O)Nc1ccc(N=Nc2ccccc2)cc1 (stereo not drawn)	11.1	4.5	69.2*	84.5*	2.8	64.6*
COc1nccnc1NS(=O)(=O)c1ccc(N)cc1	-2.1	9.4	/	0.1	1.9	/
